Results reported in ChEMBL document CHEMBL1130131, “12,13-isotaxanes: synthesis of new potent analogs and X-ray crystallographic confirmation of structure” (J Med Chem, 1997).
pIC50: −log10 of the molar value.

Assays:
Mus musculus [1] = test: % T/C(is ratio of median survival time in the group receiving the optimal dose to median survival time in the vehicle control group X 100.) is measured in B16 melanoma cells at the dose of 50 ng/kg on the days 1 and 3(experiment 2); format: functional
Procedure, shortened: (§1)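 B6D2F1 mice bearing intraperitoneally implanted B16 melanoma (method adapted from earlier work); test agent given iv on days 1 and 3, optimal total dose reported in ng/kg. %T/C = median survival time of the optimal-dose group divided by median survival time of the vehicle control group × 100. Values are individual results from two separate experiments.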

Mus musculus [2] = test: % T/C(is ratio of median survival time in the group receiving the optimal dose to median survival time in the vehicle control group X 100.) is measured in B16 melanoma cells at the dose of 50 ng/kg on the days 1 and 3(experiment 1); format: functional; procedure, shortened: as §1
B16 = test: Concentration inducing 20% mitotic index for mitotic block in murine B16 melanoma cells; format: functional, Mus musculus
Procedure, shortened: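 B16 melanoma cells were treated in culture, and mitotic index was measured by a method adapted from earlier work. The value is the drug concentration giving a 20% mitotic index.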

A2780 = test: Concentration of compound to inhibit the growth of human A2780 ovarian carcinoma cells(in vitro); format: functional, cell-based
Mus musculus [3] = test: % T/C was measured in B6D2F1 mice bearing ip-implanted B16 melanoma cells at the dose of 100n g/kg on the days 1 and 3; format: functional
Procedure, shortened: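 B6D2F1 mice bearing intraperitoneally implanted B16 melanoma received compound iv on days 1 and 3, with the total dose stated. %T/C = median survival time at the optimal dose ÷ median survival time of vehicle-treated controls × 100. The method was adapted from earlier work.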

Structure (SMILES) | T/C (Mus musculus [1]) | T/C (Mus musculus [2]) | Concentration giving 20% mitotic index (B16) | pIC50 (A2780) | T/C (Mus musculus [3])
CC(=O)O[C@H]1C(=O)[C@]2(C)C=CC3OC[C@@]3(OC(C)=O)C2[C@H](OC(=O)c2ccccc2)[C@]2(O)CC(OC(=O)[C@H](O)[C@@H](NC(=O)OC(C)(C)C)c3ccccc3)=C(C)C1C2(C)C (some centres undefined) | 181% | 181% | 10 nM | 8.92 | –
CC(=O)O[C@@]12COC1C[C@@H]1C[C@@]13C(=O)[C@H](O)C1C(C)=C(OC(=O)[C@H](O)[C@@H](NC(=O)OC(C)(C)C)c4ccccc4)C[C@@](O)([C@@H](OC(=O)c4ccccc4)C23)C1(C)C (some centres undefined) | 210% | 184% | 7 nM | 8.72 | –
CC(=O)O[C@H]1C(=O)[C@]2(C)C=CC3OC[C@@]3(OC(C)=O)C2[C@H](OC(=O)c2ccccc2)[C@]2(O)CC(OC(=O)[C@H](O)[C@@H](NC(=O)NC(C)(C)C)c3ccccc3)=C(C)C1C2(C)C (some centres undefined) | 241% | 232% | 10 nM | 9.30 | –
CC(=O)O[C@H]1C(=O)[C@]23C[C@H]2CC2OC[C@@]2(OC(C)=O)C3[C@H](OC(=O)c2ccccc2)[C@]2(O)CC(OC(=O)[C@H](O)[C@@H](NC(=O)NC(C)(C)C)c3ccccc3)=C(C)C1C2(C)C (some centres undefined) | 225% | 213% | 10 nM | 9.22 | –
CC(=O)O[C@@]12CO[C@@H]1C[C@H](O)[C@@]1(C)C(=O)[C@H](O)C3=C(C)[C@@H](OC(=O)[C@H](O)[C@@H](NC(=O)OC(C)(C)C)c4ccccc4)C[C@@](O)([C@@H](OC(=O)c4ccccc4)[C@H]21)C3(C)C.O.O.O [DOCETAXEL] | – | – | 15 nM | 8.74 | 177%
